Common to all, as to format: functional
For one assay, the system named is Mus musculus. As to the kind of experiment: Analgesic activity in Albino mouse assessed as protection against acetic acid-induced writhing at 10 mg/kg, ip within 30 mins. The conditions noted are these: route intraperitoneal. The essentials:
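Mice (20–25 g, either sex) starved 16 h, six per group, given 10 mg/kg i.p.; vehicle control received 1% DMSO at 0.5 ml/100 g. After 1 h, 0.1 ml of 3% acetic acid was given. Writhes were counted over 30 min, and the group mean was expressed as % inhibition versus control. Student's t-test was used.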
On the technique in general: An intraperitoneal irritant provokes the stretching counted in writhing tests.

The subject of assay [1] is Rattus norvegicus. As to the kind of experiment: Antiinflammatory activity in Albino rat assessed as protection against carrageenan-induced hind paw oedema at 10 mg/kg, po after 3 hrs. The essentials:
(§1)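 Rats (150–250 g, either sex) were fasted 18 h and grouped in sixes. Compounds or standards were given orally as a suspension in 5% DMSO. After 1 h, 0.1 ml of 1% carrageenin was injected subplantar into the right hind paw. Paw volume was read by mercury plethysmometer at once and at 3 h. % protection = 100(1−Vt/Vc) versus vehicle.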
(In general: In the carrageenan paw model, swelling and tenderness develop within hours.)

For assay [2], the system named is Rattus norvegicus. As to the kind of experiment: Antiinflammatory activity in Albino rat assessed as protection against carrageenan-induced hind paw oedema at 20 mg/kg, po after 3 hrs. The essentials: as §1
The subject of assay [3] is Rattus norvegicus. As to the kind of experiment: Antiinflammatory activity in Albino rat assessed as protection against carrageenan-induced hind paw oedema at 40 mg/kg, po after 3 hrs. In a few lines: as §1
The nature of assay [4]: Antioxidant activity assessed as nitric oxide radical scavenging activity at 5 ug/ml after 150 mins. In a few lines:
(§2)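 Sodium nitroprusside (10 mmol) in PBS at physiological pH was incubated with sample at 25 °C for 150 min in a 3 ml reaction. Aliquots taken every 30 min were mixed 1:1 with Griess reagent (1% sulphanilamide, 0.1% naphthylethylenediamine in 2% H3PO4), and absorbance was read at 546 nm. Runs were done in triplicate, and % scavenging was calculated against the blank.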

Assay [5] in a line: Antioxidant activity assessed as nitric oxide radical scavenging activity at 10 ug/ml after 150 mins. The essentials: as §2
Assay [6] can be described thus: Antioxidant activity assessed as nitric oxide radical scavenging activity at 15 ug/ml after 150 mins. In a few lines: as §2
Assay [7] in a line: Antioxidant activity assessed as nitric oxide radical scavenging activity at 20 ug/ml after 150 mins. In a few lines: as §2
A short description of assay [8]: Antioxidant activity assessed as nitric oxide radical scavenging activity at 25 ug/ml after 150 mins. The essentials: as §2
Assay [9] in a line: Antioxidant activity assessed as nitric oxide radical scavenging activity at 30 ug/ml after 150 mins. In a few lines: as §2
Assay [10] can be described thus: Antioxidant activity assessed as nitric oxide radical scavenging activity at 35 ug/ml after 150 mins. In a few lines: as §2
The nature of assay [11]: Inhibition of nitric oxide radical scavenging activity. In a few lines: as §2

In brackets after ≈: the same amount, converted by molar mass. Activity calls are given as the source filed them. No cut-off for these calls is given here.

Take `Cc1ccc(C(=O)c2sc(Nc3ccc(F)cc3)c(C(=O)O)c2C)cc1`: the Activity with Mus musculus is 22%; in the assay on Rattus norvegicus [1], 38%; with Rattus norvegicus [2], 44%; in the assay on Rattus norvegicus [3], 42%. For the same compound, the outcome in [4], in assay [5], in assay [6], in assay [7], in [8] and in assay [9] was inactive. In addition, the outcome in [10] and in assay [11] was inactive.

On to `COC(=O)c1c(Nc2ccc(C)cc2)sc(C(=O)c2ccc(C)cc2)c1C`, for which the Activity came out at 22% in the assay on Mus musculus, 32% with Rattus norvegicus [1], 36% in the assay with Rattus norvegicus [2] and 37% in the assay with Rattus norvegicus [3]. Moreover, the result in [4], in assay [5], in assay [6], in assay [7], in assay [8] and in assay [9] was inactive. Further, the result in assay [10] and in assay [11] was inactive.

On to `COC(=O)c1c(Nc2ccccc2)sc(/C(=N/O)c2ccc(C)cc2)c1C`, for which the Activity in the assay on Rattus norvegicus [1] worked out at 13%; in the assay on Rattus norvegicus [2] it was 21%; with Rattus norvegicus [3] it was 30%.

`COC(=O)c1c(Nc2ccc(Cl)cc2)sc(/C(=N\O)c2ccc(C)cc2)c1C`: the Activity with Rattus norvegicus [1] was 13%; in the assay with Rattus norvegicus [2], 29%; in the assay on Rattus norvegicus [3], 42%.

With `COc1ccc(C(=O)c2sc(Nc3ccc(Cl)cc3)c(C(=O)O)c2C)cc1`, the Activity in the assay with Mus musculus is on record as 30%; in the assay with Rattus norvegicus [1] it was 49%; in the assay with Rattus norvegicus [2], 49%; in the assay with Rattus norvegicus [3], 43%. In addition, the result in assay [4], in [5], in [6], in assay [7], in assay [8] and in [9] was inactive. In addition, the outcome in [10] and in assay [11] was inactive.

With `COC(=O)c1c(Nc2ccc(C)cc2)sc(/C(=N/O)c2ccc(OC)cc2)c1C`, the Activity with Rattus norvegicus [1] worked out at 22%; with Rattus norvegicus [2] it was 27%; in the assay with Rattus norvegicus [3], 30%.

Consider `Cc1ccc(C(=O)c2sc(Nc3ccccc3)c(C(=O)O)c2C)cc1`, for which the Activity turned out to be 17% in the assay on Mus musculus; 45% in the assay with Rattus norvegicus [1]; 47% in the assay on Rattus norvegicus [2]; 42% in the assay on Rattus norvegicus [3]; 0.26% in [4]; 0.85% in assay [5]. For the same compound, the Activity in assay [6] came to 1.25%; in [7], 2.68%; in [8], 4.35%; in assay [9], 5.13%; in assay [10], 5.55%. The compound also gave an IC50 in assay [11] of 259.47 µg/mL (≈ 738 µM).

Turning to `COC(=O)c1c(Nc2ccccc2)sc(C(=O)c2ccc(OC)cc2)c1C`, the Activity in the assay on Mus musculus came out at 55%; in the assay with Rattus norvegicus [1], 69%; in the assay with Rattus norvegicus [2], 70%; with Rattus norvegicus [3] it was 73%; in assay [4], 13.3%; in assay [5] it was 18%. Besides, the Activity in [6] stood at 28.6%; in assay [7], 32.4%; in assay [8], 36.9%; in assay [9], 48.1%; in [10] it was 63%. In assay [11], this compound showed an IC50 of 30.08 µg/mL (≈ 78.9 µM).

As to `COC(=O)c1c(Nc2ccccc2)sc(/C(=N/O)c2ccc(OC)cc2)c1C`, the Activity is 5% with Rattus norvegicus [1], 38% in the assay on Rattus norvegicus [2] and 34% in the assay with Rattus norvegicus [3].

`COc1ccc(C(=O)c2sc(Nc3ccccc3)c(C(=O)O)c2C)cc1`: the Activity in the assay with Mus musculus turned out to be 30%; in the assay with Rattus norvegicus [1] it was 79%; in the assay with Rattus norvegicus [2] it was 80%; in the assay with Rattus norvegicus [3] it was 70%; in [4] it was 19.6%; in [5], 24.7%. Moreover, the Activity amounted to 36.5% in assay [6]; 41.2% in assay [7]; 52.6% in assay [8]; 59.5% in [9]; 61.2% in [10]. The compound also came in with a half-inhibitory concentration (IC50) in assay [11] of 25.2 µg/mL (≈ 68.6 µM).

`COC(=O)c1c(Nc2ccc(F)cc2)sc(C(=O)c2ccc(C)cc2)c1C`: the Activity is listed as 37% in the assay on Mus musculus, 38% in the assay on Rattus norvegicus [1], 46% with Rattus norvegicus [2] and 23% in the assay with Rattus norvegicus [3]. Besides, the outcome in [4], in [5], in [6], in assay [7], in assay [8] and in assay [9] was inactive. Besides, the outcome in assay [10] and in assay [11] was inactive.

Take `COc1ccc(C(=O)c2sc(Nc3ccc(F)cc3)c(C(=O)O)c2C)cc1`: the Activity in the assay on Mus musculus worked out at 28%; in the assay on Rattus norvegicus [1], 57%; in the assay with Rattus norvegicus [2], 57%; with Rattus norvegicus [3] it was 54%; in assay [4], 0.1%; in assay [5] it was 0.98%. The Activity in [6] came to 1.98%; in [7], 3.58%; in [8], 8.36%; in assay [9], 10.5%; in assay [10] it was 12.8%. Also, in assay [11], the IC50 was determined as 118.32 µg/mL (≈ 307 µM).

Take `COc1ccc(Nc2sc(C(=O)c3ccc(OC)cc3)c(C)c2C(=O)O)cc1`: the Activity with Mus musculus came out at 22%; in the assay with Rattus norvegicus [1] it was 72%; in the assay on Rattus norvegicus [2] it was 75%; with Rattus norvegicus [3] it was 69%; in [4], 20.1%; in assay [5], 23.5%. The Activity came out at 30.6% in assay [6]; 32.5% in assay [7]; 38.5% in assay [8]; 41.2% in assay [9]; 51% in assay [10]. The same compound showed an IC50 in assay [11] of 36.57 µg/mL (≈ 92 µM).

Regarding `COC(=O)c1c(Nc2ccc(Cl)cc2)sc(C(=O)c2ccc(OC)cc2)c1C`, the Activity with Mus musculus was 60%; in the assay with Rattus norvegicus [1] it was 42%; in the assay with Rattus norvegicus [2] it was 40%; in the assay with Rattus norvegicus [3], 39%. The outcome in [4], in [5], in assay [6], in [7], in assay [8] and in assay [9] was inactive. Further, the outcome in assay [10] and in assay [11] was inactive.

As to `COC(=O)c1c(Nc2ccc(Cl)cc2)sc(/C(=N/O)c2ccc(OC)cc2)c1C`, the Activity with Rattus norvegicus [1] was found to be 3%; in the assay with Rattus norvegicus [2], 12%; in the assay with Rattus norvegicus [3], 30%.

On to `CC(C)Cc1ccc(C(C)C(=O)O)cc1` (stereo not given) [IBUPROFEN], for which the values for the Activity in the assay with Mus musculus and in the assay on Rattus norvegicus [2] were 60% and 33%, respectively.

Regarding `COC(=O)c1c(Nc2ccc(F)cc2)sc(/C(=N/O)c2ccc(OC)cc2)c1C`, the results for the Activity in the assay with Rattus norvegicus [1], with Rattus norvegicus [2] and in the assay on Rattus norvegicus [3] were 20%, 25% and 30%, respectively.

The IC50 is the concentration that inhibits the measured activity by half. The low end stands for greater potency in that assay, the high end for weaker potency in that assay.

The record behind these values is ChEMBL document CHEMBL1147872, “Syntheses of new tetrasubstituted thiophenes as novel anti-inflammatory agents” (Eur J Med Chem, 2007).
